Source: ChEMBL document CHEMBL4422671, “New Quinolylnitrones for Stroke Therapy: Antioxidant and Neuroprotective ( Z)- N- tert-Butyl-1-(2-chloro-6-methoxyquinolin-3-yl)methanimine Oxide as a New Lead-Compound for Ischemic Stroke Treatment” (J Med Chem, 2019)
The source made the active and inactive calls. The rule behind the calls is not given here.

Columns and labels:
Primary neuron [1] = experiment: Neuroprotective activity against oxygen-glucose deprivation-induced cell death in Sprague-Dawley rat primary neuronal cells assessed as cell viability at 0.5 to 250 uM treated at onset of recovery period and measured at 24 hrs of recovery by MTT assay relative to control; type: functional, cell-based
Summary of the method: (§1)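 Rat cortical neurons from E16–17 Sprague-Dawley embryos, used at 6–7 days in serum-free medium. OGD: glucose-free medium bubbled with 95% N2/5% CO2, <0.1% O2, 6.5% CO2, 37 °C, 4 h. Compound added at start of 24 h normoxic recovery. Viability by MTT (0.2 mg/mL, 1.5 h), lysis with HCl/SDS, read at 595/690 nm, relative to 100% control. Four to eight culture batches, each in quadruplicate.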

Primary neuron [2] = experiment: Neuroprotective activity against oxygen-glucose deprivation-induced cell death in Sprague-Dawley rat primary neuronal cells assessed as cell viability at 1 to 250 uM treated at onset of recovery period and measured at 24 hrs of recovery by MTT assay relative to control; type: functional, cell-based; summary of the method: as §1
Primary neuron [3] = experiment: Neuroprotective activity against oxygen-glucose deprivation-induced cell death in Sprague-Dawley rat primary neuronal cells assessed as cell viability at 0.5 to 10 uM treated at onset of recovery period and measured at 24 hrs of recovery by MTT assay relative to control; type: functional, cell-based; summary of the method: as §1
[4] = Neuroprotective activity against oxygen-glucose deprivation-induced cell death in Sprague-Dawley rat primary neuronal cells assessed as cell viability at 250 uM treated at onset of recovery period and measured at 24 hrs of recovery by MTT assay relative to control; type: functional; conditions: Primary neuron, read-out: Activity; summary of the method: as §1
[5] = Neuroprotective activity against oxygen-glucose deprivation-induced cell death in Sprague-Dawley rat primary neuronal cells assessed as cell viability at 100 uM treated at onset of recovery period and measured at 24 hrs of recovery by MTT assay relative to control; type: functional; conditions: Primary neuron, read-out: Activity; summary of the method: as §1
[6] = Antioxidant activity assessed as DPPH free radical scavenging activity at 0.1 mM measured after 20 to 60 mins; type: functional
Summary of the method: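 DPPH 0.1 mM in absolute ethanol with compound at 0.1 mM final (from DMSO). Absorbance at 517 nm recorded after 20 and 60 min at rt. NDGA as standard.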

[7] = Antioxidant activity assessed as hydroxyl radical scavenging activity at 0.1 mM measured after 30 mins; type: functional
Summary of the method: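 Hydroxyl radicals from Fe3+/ascorbic acid: EDTA 0.1 mM, Fe3+ 167 μM, DMSO 33 mM, compound 0.1 mM and ascorbic acid 10 mM in 50 mM phosphate buffer pH 7.4. Incubated 37 °C for 30 min, stopped with 17% w/v TCA. Read-out is inhibition of formaldehyde formation, given as % scavenging. Trolox as reference.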

[8] = Antioxidant activity assessed as inhibition of linoleic acid peroxidation activity at 10 uL; type: functional; parameters: scale not given: the % may be the effect or the level left
Summary of the method: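 AAPH-initiated peroxidation of sodium linoleate dispersion (16 mM, 10 μL) in 0.05 M phosphate buffer pH 7.4 at 37 °C under air. Initiator was 50 μL of 40 mM AAPH, with 10 μL compound added. Conjugated diene hydroperoxide followed at 234 nm. Trolox as reference.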

[9] = Antioxidant activity assessed as ABTS radical cation scavenging activity by measuring trolox equivalents at 10 uL after 1 min; type: functional
Summary of the method: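 ABTS radical cation made from 2 mM aqueous ABTS plus 0.17 mM potassium persulfate in 20 mM phosphate buffer pH 7.4, kept 12–16 h dark at rt. Diluted with ethanol to A734 0.70, then mixed with 10 μL compound from 10 mM stock. Absorbance read at rt 1 min after mixing. Trolox as standard.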

Lipoxygenase = Lipoxygenase (Glycine max, UniProt Q39829); experiment: Inhibition of soybean lipoxygenase using sodium linoleate as substrate by UV-based analysis
Summary of the method: (§2)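 Soybean lipoxygenase (enzyme 1/9 ×10⁻⁴ w/v in saline) incubated at rt with 0.1 mM sodium linoleate and compound in DMSO, at several concentrations from 1 to 100 µM diluted from 10 mM stock. Conversion to 13-hydroperoxylinoleic acid recorded at 234 nm; IC50 derived. NDGA as reference inhibitor.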

[10] = Antioxidant activity assessed as superoxide anion scavenging activity at 0.1 mM pH 7.4 after 10 mins by NBT assay; type: functional
Summary of the method: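 Superoxide generated by xanthine/xanthine oxidase (0.07 U/mL) in 0.1 M phosphate buffer pH 7.4 containing NBT and compound at 0.1 mM final. After 10 min at rt, absorbance read at 560 nm. Caffeic acid as standard.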

Rattus norvegicus = experiment: Antiinflammatory activity in Fisher 344 rat model of carrageenan-induced edema assessed as inhibition of carrageenan-induced paw edema at 0.01 mmol/kg, ip dosed simultaneously with carrageenan injection relative to control; type: functional; conditions: Fisher 344, ip
Summary of the method: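 Fisher 344 rats (150–200 g), both sexes. Edema was induced by intradermal injection of 0.1 mL 2% carrageenan in water into the right hind paw. Compound was suspended in water with a few drops of Tween 80. Rats were euthanized 3.5 h later. The injected-minus-uninjected paw weight difference was compared with water or Tween-water controls as % inhibition. Mean of two experiments, n = 6 each.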

[11] = Neuroprotective activity against oxygen-glucose deprivation-induced cell death in Sprague-Dawley rat primary neuronal cells assessed as cell viability at 10 uM treated at onset of recovery period and measured at 24 hrs of recovery by MTT assay relative to control; type: functional; conditions: Primary neuron, read-out: Activity; summary of the method: as §1
[12] = Neuroprotective activity against oxygen-glucose deprivation-induced cell death in Sprague-Dawley rat primary neuronal cells assessed as cell viability at 50 uM treated at onset of recovery period and measured at 24 hrs of recovery by MTT assay relative to control; type: functional; conditions: Primary neuron, read-out: Activity; summary of the method: as §1
Primary neuron [13] = experiment: Neuroprotective activity against oxygen-glucose deprivation-induced cell death in Sprague-Dawley rat primary neuronal cells assessed as cell viability at 1 to 100 uM treated at onset of recovery period and measured at 24 hrs of recovery by MTT assay relative to control; type: functional, cell-based; summary of the method: as §1
[14] = Antiinflammatory activity assessed as NO release at 100 uM after 60 mins in presence of L-cysteine by Griess reagent-based relative to control; type: functional
Summary of the method: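 NO-release test: compound at 100 μM final (from DMSO) in 50 mM phosphate buffer pH 7.4 containing 1 mM L-cysteine, 60 min at 37 °C. Reaction mixture then treated with Griess reagent, left 10 min at rt, absorbance read at 540 nm. Sodium nitroprusside as standard. Mean of three to four determinations.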

Mus musculus [15] = experiment: Neuroprotective activity in C57BL/6 mouse model of ischemia-induced cerebral ischemia model assessed reduction in neurodeficit score at 40 mg/kg, ip administered at onset of reperfusion period and measured at 5 days reperfusion post ischemia; type: functional, organism-based
Mus musculus [16] = experiment: Neuroprotective activity in C57BL/6 mouse model of transient middle cerebral artery occlusion-induced ttransient focal cerebral ischemia assessed decrease in motor deficit by measuring improvement in grip strength at 40 mg/kg, ip measured after 48 hrs post dose by grip strength Test; type: functional; parameters: scale not given: the % may be the effect or the level left
Mus musculus [17] = experiment: Neuroprotective activity in C57BL/6 mouse model of transient middle cerebral artery occlusion-induced ttransient focal cerebral ischemia assessed decrease in size of ischemic lesion at 40 mg/kg, ip measured after 48 hrs post dose relative to control; type: functional, organism-based
Mus musculus [18] = experiment: (§3) Neuroprotective activity in C57BL/6 mouse model of ischemia-induced cerebral ischemia model assessed reduction in neuronal cell death in hippocampal CA1 region at 40 mg/kg, ip administered at onset of reperfusion period and measured at 5 days reperfusion post ischemia by Fluoro-Jade-staining assay based relative to control; type: functional, organism-based
Mus musculus [19] = experiment: as §3, with “cortical” for “hippocampal CA1”; type: functional, organism-based
Mus musculus [20] = experiment: Neuroprotective activity in C57BL/6 mouse model of ischemia-induced cerebral ischemia model assessed as reduction in apoptosis in hippocampal CA1 region at 40 mg/kg, ip administered at onset of reperfusion period and measured at 5 days reperfusion post ischemia by TUNNEL assay relative to control; type: functional, organism-based
Mus musculus [21] = experiment: Neuroprotective activity in C57BL/6 mouse model of ischemia-induced cerebral ischemia model assessed as reduction in apoptosis in cortical region at 40 mg/kg, ip administered at onset of reperfusion period and measured at 5 days reperfusion post ischemia by TUNNEL assay relative to control; type: functional, organism-based
Primary neuron [22] = experiment: Neuroprotective activity against oxygen-glucose deprivation-induced cell death in Sprague-Dawley rat primary neuronal cells assessed as cell viability at 0.3 to 100 uM treated at onset of recovery period and measured at 24 hrs of recovery by MTT assay relative to control; type: functional, cell-based; summary of the method: as §1
Primary neuron [23] = experiment: Neuroprotective activity against oxygen-glucose deprivation-induced cell death in Sprague-Dawley rat primary neuronal cells assessed as cell viability at 1 to 10 uM treated at onset of recovery period and measured at 24 hrs of recovery by MTT assay relative to control; type: functional, cell-based; summary of the method: as §1
[24] = biological target: Lipoxygenase (Glycine max) (UniProt Q39829); experiment: Inhibition of soybean lipoxygenase at 1 to 100 uM using sodium linoleate as substrate by UV-based analysis relative to control; summary of the method: as §2

Cc1ccc2nc(Cl)c(/C=N/Cc3ccccc3)cc2c1
Activity (Primary neuron [1]): inactive

Cc1ccc2nc(N(C)C)c(/C=[N+](\[O-])Cc3ccccc3)cc2c1
Activity (Primary neuron [2]): Active

Cc1ccc2nc(Cl)c(/C=N/C(C)(C)C)cc2c1
Activity (Primary neuron [2]): inactive

Cc1ccc2nc(Cl)c(/C=N/OCc3ccccc3)cc2c1
Activity (Primary neuron [3]): inactive

CC(C)(C)/[N+]([O-])=C/c1cc2ccccc2nc1O
viability at 250 µM [4]: 55%
viability at 100 µM [5]: 48.8%
Activity [6]: inactive
Activity [7]: 99%
Activity [8]: 100%
Activity [9]: 6%
IC50 (Lipoxygenase): 36.5 µM
Activity [10]: 23%

COc1ccc2c(c1)c(CC(=O)O)c(C)n2C(=O)c1ccc(Cl)cc1 [INDOMETHACIN]
inhibition in vivo at 10 µmol/kg (Rattus norvegicus): 47%

Cc1ccc2nc(Cl)c(/C=[N+](\[O-])Cc3ccccc3)cc2c1
viability at 10 µM [11]: 55.4%
viability at 50 µM [12]: 56.8%

Cc1ccc2nc(Cl)c(/C=N/N)cc2c1
Activity (Primary neuron [2]): inactive

Cc1ccc2nc(O)c(/C=[N+](\[O-])Cc3ccccc3)cc2c1
Activity (Primary neuron [2]): Active

[O-]/[N+](=C\c1cc2cc(Cl)ccc2nc1Cl)Cc1ccccc1
Activity (Primary neuron [2]): inactive

O=C(O)/C=C/c1ccc(O)c(O)c1
Activity [10]: 15%

Cc1ccc2ncc(/C=[N+](\[O-])Cc3ccccc3)cc2c1
Activity (Primary neuron [2]): Active

CC(C)(C)/[N+]([O-])=C/c1cc2ccccc2n2nnnc12
Activity (Primary neuron [13]): inactive

Cc1ccc2nc(O)c(/C=[N+](\[O-])C(C)(C)C)cc2c1
Activity (Primary neuron [2]): Active

COc1nc2ccccc2cc1/C=[N+](\[O-])Cc1ccccc1
Activity (Primary neuron [13]): inactive

CC(C)(C)/[N+]([O-])=C/c1ccc(S(=O)(=O)[O-])cc1S(=O)(=O)[O-].[Na+].[Na+]
viability at 250 µM [4]: 52.9%
Activity [6]: inactive
Activity [7]: 94%
Activity [8]: inactive
Activity [9]: inactive
IC50 (Lipoxygenase): 57.5 µM
Activity [14]: 1%
Activity [10]: inactive
Activity (Mus musculus [15]): Active
Activity (Mus musculus [16]): 20.7%
Activity (Mus musculus [17]): inactive
Activity (Mus musculus [18]): inactive
Activity (Mus musculus [19]): inactive
Activity (Mus musculus [20]): inactive
Activity (Mus musculus [21]): inactive

[O-]/[N+](=C\c1cc2cc(O)ccc2nc1Cl)Cc1ccccc1
Activity (Primary neuron [2]): inactive

Cc1ccc2nc(Cl)c(/C=N/O)cc2c1
Activity (Primary neuron [1]): inactive

CC(Cc1ccc(O)c(O)c1)C(C)Cc1ccc(O)c(O)c1 (stereo unspecified) [NORDIHYDROGUAIARETIC ACID]
Activity [6]: 93%

COc1ccc2nc(Cl)c(/C=[N+](\[O-])Cc3ccccc3)cc2c1
Activity [6]: 3%
Activity [7]: 65%
Activity [8]: 100%
Activity [9]: inactive
IC50 (Lipoxygenase): 100 µM
Activity [14]: 12.5%
Activity [10]: 18%
Activity (Primary neuron [22]): inactive

Cc1c(C)c2c(c(C)c1O)CCC(C)(C(=O)O)O2 (stereo unspecified)
Activity [7]: 73%
Activity [8]: 88%
Activity [9]: 91%

COc1nc2ccc(C)cc2cc1/C=[N+](\[O-])Cc1ccccc1
Activity (Primary neuron [13]): inactive

[O-]/[N+](=C\c1cc2ccccc2nc1Cl)Cc1ccccc1
Activity (Primary neuron [13]): inactive

CC(C)(C)/[N+]([O-])=C/c1cc2ccccc2nc1Cl
Activity [6]: 7%
Activity [7]: 97%
Activity [8]: inactive
Activity [9]: inactive
IC50 (Lipoxygenase): 32.5 µM
Activity [14]: 7.5%
Activity [10]: 16%
Activity (Primary neuron [13]): inactive

Cc1ccc2nc(Cl)c(/C=[N+](\[O-])c3ccccc3)cc2c1
Activity (Primary neuron [2]): inactive

CNc1nc2ccc(C)cc2cc1/C=[N+](\[O-])Cc1ccccc1
Activity (Primary neuron [23]): inactive

COc1ccc(OC)c2nc(Cl)c(/C=[N+](\[O-])Cc3ccccc3)cc12
Activity (Primary neuron [13]): inactive

COc1ccc2cc(/C=[N+](\[O-])Cc3ccccc3)c(Cl)nc2c1
Activity (Primary neuron [13]): inactive

COc1ccc2nc(Cl)c(C=O)cc2c1
Activity (Primary neuron [13]): inactive

COc1ccc2nc(Cl)c(/C=[N+](/C)[O-])cc2c1
Activity [6]: inactive
Activity [7]: 100%
Activity [8]: 100%
Activity [9]: inactive
inhibition [24]: 26%
Activity [14]: 11%
Activity [10]: 29%
Activity (Primary neuron [2]): inactive

Cc1ccc2nc(Cl)c(/C=N/NCc3ccccc3)cc2c1
Activity (Primary neuron [2]): inactive
